Data taken from ChEMBL document CHEMBL1128453, “Peptidyl alpha-ketoheterocyclic inhibitors of human neutrophil elastase. 3. In vitro and in vivo potency of a series of peptidyl alpha-ketobenzoxazoles” (J Med Chem, 1995).

Key:
Chymotrypsinogen A = Chymotrypsinogen A (Bos taurus, UniProt P00766); experiment: Binding affinity towards chymotrypsin
[1] = Percent reduction in leukocytes following elastase challenge/treatment.; assay type: functional; set-up: concentration or dose not given beside the values
How it was run: (§1)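 Male Syrian hamsters (90–110 g), anaesthetised with brevital sodium (30 mg/kg ip), received intratracheal HNE (400 μg in 0.01 M PBS). Test agent was given intratracheally, either admixed with the enzyme or predosed (shortest interval 6 h). Dose interval is the longest with significant lesion inhibition. At 24 h, wet lung weight/body weight and lavage red/white cells (Coulter) were measured. Results are % reduction scaled between the HNE and saline controls (p = 0.05).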

[2] = molecular target: T1, Angiotensin-converting enzyme (Rattus norvegicus, UniProt P47820); experiment: Biological activity was measured against Angiotensin I converting enzyme
T1 sequence (P47820 whole entry): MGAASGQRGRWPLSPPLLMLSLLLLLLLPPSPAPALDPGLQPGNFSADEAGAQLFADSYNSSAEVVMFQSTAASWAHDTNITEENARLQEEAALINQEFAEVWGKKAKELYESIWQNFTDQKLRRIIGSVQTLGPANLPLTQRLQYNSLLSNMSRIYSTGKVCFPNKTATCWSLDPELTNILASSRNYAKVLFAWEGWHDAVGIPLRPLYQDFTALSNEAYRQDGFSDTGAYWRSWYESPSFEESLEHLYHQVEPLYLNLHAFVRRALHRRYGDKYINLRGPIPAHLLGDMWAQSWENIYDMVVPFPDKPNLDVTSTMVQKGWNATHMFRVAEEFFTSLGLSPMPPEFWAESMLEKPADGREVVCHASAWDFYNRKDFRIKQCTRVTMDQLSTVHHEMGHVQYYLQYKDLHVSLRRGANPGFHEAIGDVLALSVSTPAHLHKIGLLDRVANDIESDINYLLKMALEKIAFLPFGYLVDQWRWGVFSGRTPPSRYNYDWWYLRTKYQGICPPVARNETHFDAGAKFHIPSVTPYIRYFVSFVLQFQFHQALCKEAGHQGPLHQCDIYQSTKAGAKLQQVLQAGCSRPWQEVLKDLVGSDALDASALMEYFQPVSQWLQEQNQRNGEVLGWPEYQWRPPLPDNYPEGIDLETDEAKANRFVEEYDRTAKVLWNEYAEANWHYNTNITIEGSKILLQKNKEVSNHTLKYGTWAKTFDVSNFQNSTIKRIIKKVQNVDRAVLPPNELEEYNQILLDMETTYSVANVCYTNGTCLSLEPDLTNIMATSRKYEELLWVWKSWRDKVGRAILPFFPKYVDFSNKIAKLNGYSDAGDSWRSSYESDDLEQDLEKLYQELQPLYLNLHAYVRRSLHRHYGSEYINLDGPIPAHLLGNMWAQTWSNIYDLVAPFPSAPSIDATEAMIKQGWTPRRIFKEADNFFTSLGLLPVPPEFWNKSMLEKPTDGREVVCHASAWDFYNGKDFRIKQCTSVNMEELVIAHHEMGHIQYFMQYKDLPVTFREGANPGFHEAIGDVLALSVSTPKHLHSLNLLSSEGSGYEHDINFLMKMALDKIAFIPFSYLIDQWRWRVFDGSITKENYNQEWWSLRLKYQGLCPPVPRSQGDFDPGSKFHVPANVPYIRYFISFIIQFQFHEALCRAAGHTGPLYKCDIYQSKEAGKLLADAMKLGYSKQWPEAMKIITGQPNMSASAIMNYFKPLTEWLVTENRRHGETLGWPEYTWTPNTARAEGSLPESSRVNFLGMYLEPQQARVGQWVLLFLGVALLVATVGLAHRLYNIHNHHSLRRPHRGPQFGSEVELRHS

Cathepsin G = molecular target: T2, Cathepsin G (Homo sapiens, UniProt P08311); experiment: Binding affinity towards cathepsin G
T2 sequence (P08311 whole entry): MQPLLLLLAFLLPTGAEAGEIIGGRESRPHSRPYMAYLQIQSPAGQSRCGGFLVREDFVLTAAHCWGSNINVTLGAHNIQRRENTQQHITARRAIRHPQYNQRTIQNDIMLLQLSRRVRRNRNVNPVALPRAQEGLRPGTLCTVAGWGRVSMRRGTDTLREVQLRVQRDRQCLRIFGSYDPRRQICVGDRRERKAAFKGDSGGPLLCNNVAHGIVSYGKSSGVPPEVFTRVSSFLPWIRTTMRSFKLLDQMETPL

[3] = molecular target: T3, Neutrophil elastase (Homo sapiens) (UniProt P08246); conditions: Lung
T3 sequence (whole entry): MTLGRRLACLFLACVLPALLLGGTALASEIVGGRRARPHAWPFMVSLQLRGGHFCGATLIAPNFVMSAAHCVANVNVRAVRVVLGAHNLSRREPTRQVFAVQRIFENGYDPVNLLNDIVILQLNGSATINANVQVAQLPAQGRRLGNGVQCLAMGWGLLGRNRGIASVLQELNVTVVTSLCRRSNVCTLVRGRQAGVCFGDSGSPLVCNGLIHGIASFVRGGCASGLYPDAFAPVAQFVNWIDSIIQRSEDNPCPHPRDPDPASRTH

Serine protease 1 = Serine protease 1 (Homo sapiens, UniProt P07477); experiment: Binding affinity towards trypsin
Neutrophil elastase = molecular target: T4, Neutrophil elastase (Homo sapiens, UniProt P08246); experiment: Inhibition of human neutrophil elastase-catalyzed hydrolysis of the synthetic substrate MeO-Suc-Ala-Ala-Pro-Val-pNa
T4 sequence (P08246 whole entry): T3 sequence (whole entry)

Prothrombin = Prothrombin (Homo sapiens, UniProt P00734); experiment: Binding affinity towards thrombin
Papain = molecular target: T5, Papain (Carica papaya, UniProt P00784); experiment: Binding affinity towards papain
T5 sequence (P00784 whole entry): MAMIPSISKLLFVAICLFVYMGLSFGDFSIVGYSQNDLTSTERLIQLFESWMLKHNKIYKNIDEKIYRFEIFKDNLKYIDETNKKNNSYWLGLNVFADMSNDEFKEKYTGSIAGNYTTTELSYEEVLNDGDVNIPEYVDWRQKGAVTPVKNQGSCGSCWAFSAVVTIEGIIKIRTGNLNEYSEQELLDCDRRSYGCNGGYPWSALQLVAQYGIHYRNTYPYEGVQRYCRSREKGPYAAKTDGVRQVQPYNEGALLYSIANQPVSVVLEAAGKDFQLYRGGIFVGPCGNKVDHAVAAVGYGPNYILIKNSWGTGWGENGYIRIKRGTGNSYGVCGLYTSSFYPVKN

[4] = Percentage reduction in erythrocytes following elastase challenge/treatment.; assay type: functional; set-up: concentration or dose not given beside the values; how it was run: as §1

Chain of Serine protease 1 (P07477 whole entry): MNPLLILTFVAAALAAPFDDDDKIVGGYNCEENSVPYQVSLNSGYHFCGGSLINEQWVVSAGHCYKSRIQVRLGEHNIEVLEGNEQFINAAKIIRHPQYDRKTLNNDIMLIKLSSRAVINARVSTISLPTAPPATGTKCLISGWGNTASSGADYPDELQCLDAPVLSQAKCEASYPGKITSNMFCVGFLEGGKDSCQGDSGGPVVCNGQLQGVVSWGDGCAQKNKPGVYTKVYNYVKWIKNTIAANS

CC(C)[C@H](NC(=O)[C@@H]1CCCN1C(=O)[C@@H](NC(=O)c1ccc(C(=O)NS(=O)(=O)c2ccc(Cl)cc2)cc1)C(C)C)C(=O)c1nc2cc(C(N)=O)ccc2o1
Ki (Chymotrypsinogen A): 92 µM
Reduction [1]: 53%
Ki [2]: > 200 µM
Ki (Cathepsin G): > 2000 µM
Lw/Bw [3]: 54
Ki (Serine protease 1): > 50 µM
Ki (Neutrophil elastase): 0.0002 µM
Ki (Prothrombin): > 50 µM
Ki (Papain): > 200 µM
Reduction [4]: 64%
